HNF4A DNA FP – change in binding of human HNF4A to DNA, primary screen, biochemical, fluorescence polarization, FITC-DNA. Hepatocyte nuclear factor 4-alpha (Homo sapiens), P41235. 1 h. activity change, % at 10 µM. 360,000 tested, 0.3% active. AID 1224865, 2016; in the data active = activity change above about 30%, passing the limit was not always enough
Target sequence (P41235 whole entry, looked up): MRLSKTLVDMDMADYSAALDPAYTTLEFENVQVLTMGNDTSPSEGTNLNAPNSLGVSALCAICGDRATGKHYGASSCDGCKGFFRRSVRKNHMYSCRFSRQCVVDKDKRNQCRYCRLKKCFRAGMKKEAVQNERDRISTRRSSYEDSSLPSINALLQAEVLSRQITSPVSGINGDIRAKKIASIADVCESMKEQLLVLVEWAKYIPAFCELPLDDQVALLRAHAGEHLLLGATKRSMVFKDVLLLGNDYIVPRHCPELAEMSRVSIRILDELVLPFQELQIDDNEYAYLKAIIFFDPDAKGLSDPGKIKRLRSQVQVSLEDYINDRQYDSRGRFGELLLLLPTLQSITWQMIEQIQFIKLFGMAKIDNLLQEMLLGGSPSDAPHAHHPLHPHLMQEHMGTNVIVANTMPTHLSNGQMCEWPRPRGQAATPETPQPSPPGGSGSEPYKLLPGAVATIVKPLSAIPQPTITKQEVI
Rpn11 block – Rpn11 (PSMD14) deubiquitinase inhibitors, primary screen, biochemical, fluorescence polarization, uHTS; 26S proteasome non-ATPase regulatory subunit 14 (Homo sapiens), O00487; human 26S proteasome, Ub4-pepOG fluorescence polarization; 20S core pre-blocked with epoxomicin; inhibition, % at 20 µM; 360,000 tested, 0.59% active; AID 588493, 2011;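 active = inhibition at 20 µM, scaled to each plate's controls, above about 33%, limit read from the data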
Neddyl block – inhibitors of cullin neddylation, primary screen, biochemical, TR-FRET, uHTS, NAE and Ubc12; NEDD8-conjugating enzyme Ubc12 (Homo sapiens) + NEDD8-activating enzyme E1 regulatory …; inhibition, % at 25 µM; 360,000 tested, 0.58% active; in the data active = inhibition above about 36%
TbMetRS inhib – T. brucei MetRS inhibitors, primary screen, biochemical, luminescence; purified T. brucei MetRS, ATP depletion, Kinase-Glo luminescence; inhibition, % at 11.9 µM; 360,000 tested, 0.4% active;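 active = inhibition above a per-plate cutoff of the control wells' mean inhibition plus 3 SD, cut at about 5.5% in these data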;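 also: 0% = DMSO wells median and 100% = median of wells with control inhibitor compound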
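Measured by: Kinase-Glo luciferase luminescence reporting remaining unconsumed ATP. Material: purified T. brucei MetRS enzyme. Doses: 11.9 µM compound single dose, 0.9% DMSO. Medium: HEPES buffer containing pyrophosphatase, BSA, spermine, DTT. Times: 15 min preincubation, 2 h reaction, all 25 °C. Reagent: methionine, ATP and bulk E. coli tRNA.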
CSN deneddyl inh – inhibitors of CSN-mediated cullin deneddylation, primary screen, biochemical, fluorescence polarization, uHTS. inhibition, % at 12.5 µM. AID 651999, 2013. COP9 signalosome complex subunit 5 (Homo sapiens), Q92905. 360,000 tested, 0.38% active. Purified CSN, SCF-Nedd8-OG deneddylation;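 active = pattern-corrected inhibition above about 35%, with an unprinted fluorescence ratio check between 0.5 and 1.5, limit read from the data, passing the limit was not always enough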;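 also: 0% = enzyme with substrate and 100% = substrate without enzyme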
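Test system: Human Csn5 produced in HEK293T cells | Compound: 12.5 µM single point | Times: 90 min, room temperature | Signal: Fluorescence polarization readout | Read-out basis: % inhibition of substrate cleavage by Csn5 | Controls: no-enzyme wells high, enzyme-with-substrate wells low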
PREPL inh – PREPL enzyme inhibitors, primary screen, biochemical, fluorescence polarization; 320,000 tested, 0.68% active; recombinant PREPL, fluorescence polarization activity-based probe; Prolyl endopeptidase-like (Homo sapiens), Q4J6C6; inhibition, % at 5.96 µM; AID 2751, 2010; in the data active = inhibition above about 43%;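 also: 0% = enzyme with DMSO and 100% = wells lacking enzyme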
Tb MetRS conf – T. brucei MetRS inhibitors, confirmation, biochemical, luminescence; shares compounds with TbMetRS inhib; T. brucei MetRS enzyme, luminescence (ATP depletion); inhibition, % at 11.9 µM; 1,400 tested, 93% active; AID 624412, 2012; in the data active = inhibition above about 7%
Jurkat cytotox – Jurkat T cell cytotoxicity, cytotoxicity control for T. brucei MetRS inhibitor project, luminescence, high throughput. shares compounds with TbMetRS inhib. Jurkat cells viability, ATP luminescence. inhibition, % at 8.3 µM. 1,400 tested, 12% active; in the data active = inhibition above about 15%;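 also: 0% = vehicle and 100% = reference inhibitor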
TbMetRS FP orth – T. brucei MetRS inhibitors, orthogonal assay for T. brucei MetRS inhibitor project, biochemical, fluorescence polarization | shares compounds with TbMetRS inhib | purified T. brucei MetRS | inhibition, % at 11.9 µM | 1,400 tested, 44% active | AID 651607, 2012; in the data active = inhibition above about 17%;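 also: 0% = vehicle wells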
Numbers without * were called inactive. Shown are actives, neighbours in structure and some others; about 2.4% of the full set was active somewhere.

Results for O=C1C(Nc2ccc(O)cc2)=C/C(=N/S(=O)(=O)c2cccs2)c2ccccc21 ?
HNF4A DNA FP: -0.6; Rpn11 block: -4.8; Neddyl block: -71.5; TbMetRS inhib: 6.2*; CSN deneddyl inh: 21.3; Tb MetRS conf: 9.8*; Jurkat cytotox: 94.2*; TbMetRS FP orth: 10.3

Results for O=C(CCC(=O)Nc1cccc([N+](=O)[O-])c1)N/N=C/c1cccs1 ?
HNF4A DNA FP: -1.3; Rpn11 block: 1.5; Neddyl block: -42.5; TbMetRS inhib: 44.4*; CSN deneddyl inh: 0.2; Tb MetRS conf: 69.3*; Jurkat cytotox: 6.7; TbMetRS FP orth: 47.9*

Results for O=C(c1ccccc1)c1nn(-c2ccccc2)c2nnc(Cc3ccccc3)c(=O)n12 ?
HNF4A DNA FP: 0.4; Rpn11 block: -2.2; Neddyl block: -82.4; TbMetRS inhib: 6.5*; CSN deneddyl inh: -1.9; PREPL inh: 3.6; Tb MetRS conf: 16.3*; Jurkat cytotox: 15.1*; TbMetRS FP orth: 5.7

How did CCCNC(=O)C1(C)CCCN(C(=O)c2ccc(F)c(Cl)c2)C1 (stereo unspecified) do in these assays?
HNF4A DNA FP: -1.6; Rpn11 block: 0.9; Neddyl block: 4.6; TbMetRS inhib: 0.5; CSN deneddyl inh: 2.1

Results for O=C(CSc1ccc(-c2nc3ccccc3[nH]2)cn1)Nc1ccc(S(=O)(=O)N2CCCC2)cc1 ?
HNF4A DNA FP: 1.1; Rpn11 block: 2.5; Neddyl block: -155.3; TbMetRS inhib: 29.6*; CSN deneddyl inh: 12.9; PREPL inh: -33.2; Tb MetRS conf: 33.0*; Jurkat cytotox: 7.7; TbMetRS FP orth: 31.1*

Results for O=c1c(OC2OC(CO)C(O)C(O)C2OC2OC(CO)C(O)C(O)C2O)c(-c2ccc(O)cc2)oc2cc(O)cc(O)c12 (stereo unspecified) ?
HNF4A DNA FP: 0.6; Rpn11 block: -14.2; Neddyl block: 6.3; TbMetRS inhib: 7.1*; CSN deneddyl inh: 1.5; PREPL inh: -7.0; Tb MetRS conf: 21.7*; Jurkat cytotox: -3.1; TbMetRS FP orth: 22.5*

What do the screens show for `O=C(COc1ccc(Br)cc1)NNC(=O)c1ccc(-n2cncn2)c([N+](=O)[O-])c1`?
HNF4A DNA FP: 1.9; Rpn11 block: 2.5; Neddyl block: -13.8; TbMetRS inhib: 19.9*; CSN deneddyl inh: -4.1; PREPL inh: 2.1; Tb MetRS conf: 53.9*; Jurkat cytotox: 0.8; TbMetRS FP orth: 23.0*

What do the screens show for `Clc1ccccc1-c1ccc2ncnc(NCc3cccnc3)c2c1`?
HNF4A DNA FP: 4.4; Rpn11 block: -5.1; Neddyl block: -42.9; TbMetRS inhib: 11.8*; CSN deneddyl inh: 3.1; PREPL inh: -6.0; Tb MetRS conf: 44.5*; Jurkat cytotox: 5.2; TbMetRS FP orth: 33.4*

How did Cc1ccc(OCC(=O)NNC(=O)c2ccc(-n3cncn3)c([N+](=O)[O-])c2)cc1 do in these assays?
HNF4A DNA FP: -5.4; Rpn11 block: 4.8; Neddyl block: -19.2; TbMetRS inhib: 16.1*; CSN deneddyl inh: -1.0; PREPL inh: -0.8; Tb MetRS conf: 40.7*; Jurkat cytotox: -3.5; TbMetRS FP orth: 17.4*

Results for OC(c1cc(F)cc(Cl)c1)c1ncc(-c2ccc3ccccc3c2)[nH]1 (stereo unspecified) ?
HNF4A DNA FP: 4.0; Rpn11 block: -1.4; Neddyl block: 26.4; TbMetRS inhib: 76.5*; CSN deneddyl inh: 2.1; Tb MetRS conf: 92.0*; Jurkat cytotox: 9.2; TbMetRS FP orth: 75.0*

How did CC(C)CC1Nc2ncnc(N3CCN(c4ccccn4)CC3)c2N(Cc2ccccc2)C1=O (stereo unspecified) do in these assays?
HNF4A DNA FP: 1.8; Rpn11 block: -7.9; Neddyl block: -3.9; TbMetRS inhib: -0.2; CSN deneddyl inh: 4.6; PREPL inh: 8.5

How did CC1CCC2(CC1)NC(=O)N(CC(=O)Nc1cccc(S(=O)(=O)N(C)c3ccccc3)c1)C2=O (stereo unspecified) do in these assays?
HNF4A DNA FP: 2.6; Rpn11 block: 1.4; Neddyl block: 8.4; TbMetRS inhib: 0.3; CSN deneddyl inh: 0.3

Results for CCOC(=O)C1CCN(c2ncnc3c2[nH]c2cccc(OC)c23)CC1 ?
HNF4A DNA FP: -0.1; Rpn11 block: 3.1; TbMetRS inhib: -0.1; CSN deneddyl inh: -1.9; PREPL inh: 10.6

Results for Cc1cccc(C(=O)OCC(=O)N(CC(C)C)c2c(N)n(Cc3ccccc3)c(=O)[nH]c2=O)c1C ?
HNF4A DNA FP: 2.6; Rpn11 block: 2.6; Neddyl block: 7.3; TbMetRS inhib: -0.5; CSN deneddyl inh: 3.3

What do the screens show for `CC(=O)Cc1nsc(Nc2ccc(Cl)cc2)n1`?
HNF4A DNA FP: -0.5; Rpn11 block: -3.1; Neddyl block: 0.1; TbMetRS inhib: 10.0*; CSN deneddyl inh: -3.9; PREPL inh: -3.3; Tb MetRS conf: 4.5; Jurkat cytotox: 2.0; TbMetRS FP orth: 5.4

How did CCN(CC)c1ccc2cc(C(N)=O)c(=N)oc2c1 do in these assays?
HNF4A DNA FP: -22.3; Neddyl block: -14.2; TbMetRS inhib: 0.5; CSN deneddyl inh: -89.9; PREPL inh: 16.6

What do the screens show for `CNC(=S)N1CCN(c2c(F)cc3c(=O)c(C(=O)O)cn(C4CC4)c3c2OC)CC1C` (stereo unspecified)?
HNF4A DNA FP: 2.2; Rpn11 block: -4.3; TbMetRS inhib: 0.0; CSN deneddyl inh: -3.0; PREPL inh: -4.0

Source: PubChem BioAssay
